Data published in ChEMBL document CHEMBL1126084, “2-Acetylpyridine thiocarbonohydrazones. Potent inactivators of herpes simplex virus ribonucleotide reductase” (J Med Chem, 1992).

Columns and labels:
[1] = target: T1, Ribonucleoside-diphosphate reductase RR1 (Homo sapiens) (UniProt P23921+Q7LG56+P31350); experiment: Apparent enzyme activity measured as the ratio of HSV-1 and human enzyme inhibition induces; assay type: functional; conditions: Human alphaherpesvirus 1
Outline: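 Apparent selectivity is the ratio of HSV-1 to human inhibition indices, each from eq 1 at 5 μM inhibitor or at the indicated concentration for each enzyme.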

Human alphaherpesvirus 1 [2] = experiment: Inactivation of HSV-1 ribonucleotide reductase by the compound (5 uM) at rate constant K inact.; assay type: functional
Outline: (§1)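 Partially purified HSV-1 ribonucleotide reductase, assayed by reduction of purified [14C]CDP in 200 mM Hepes Na+ pH 7.7, 10 mM dithiothreitol, 2 μM CDP (500 Ci/mol, 3–4 × Km), with and without 5 μM inhibitor unless otherwise indicated. First-order kinact (per hour) and v0 of decelerating product time courses come from iterative nonlinear least squares. kinact is the net increase over the uninhibited control, and % inhibition refers to v0.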

[3] = target: T1, Ribonucleoside-diphosphate reductase RR1 (Homo sapiens); experiment: Inhibitory index against human ribonucleotide reductase calculated as, [1+k inact/f+0.01] where f = 1-% inhibition/100).; assay type: protein-complex assay
Outline: (§2)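 Index per eq 1 combines kinact and percent inhibition of initial velocity from reductase reactions ±5 μM inhibitor (unless otherwise indicated). 0.99 is subtracted from the calculated ratio, so a non-inhibiting, non-inactivating compound scores zero. HSV-1 and human enzymes were assayed under their respective conditions.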

Human alphaherpesvirus 1 [4] = experiment: Inhibitory index against HSV-1 ribonucleotide reductase calculated as, [1+k inact/f+0.01] where f = 1-% inhibition/100).; assay type: functional; outline: as §2
[5] = target: T1, Ribonucleoside-diphosphate reductase RR1 (Homo sapiens); experiment: Inhibition of human ribonucleotide reductase by the compound (5 uM); assay type: protein-complex assay
Outline: (§3)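 The ATP contributed about 3 μM iron, keeping inhibitors iron-complexed. Reactions ran ±5 μM inhibitor unless otherwise indicated. kinact (per hour, net over the control) and v0 came from iterative nonlinear least-squares fits of decelerating time courses.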

[6] = target: T1, Ribonucleoside-diphosphate reductase RR1 (Homo sapiens); experiment: Inactivation of human ribonucleotide reductase by the compound (5 uM) at rate constant K inact.; assay type: protein-complex assay; outline: as §3
Human alphaherpesvirus 1 [7] = experiment: Inhibition of HSV-1 ribonucleotide reductase by the compound (5 uM); assay type: functional; outline: as §1
Human alphaherpesvirus 1 [8] = experiment: Inhibition of HSV-1 ribonucleotide reductase; parameters: concentration or dose not given beside the values; conditions: concentration not given here; outline: as §1
Human alphaherpesvirus 1 [9] = experiment: Inactivation of HSV-1 ribonucleotide reductase at rate constant K inact; outline: as §1
[10] = target: T1, Ribonucleoside-diphosphate reductase RR1 (Homo sapiens); experiment: Inactivation of human ribonucleotide reductase at rate constant K inact; assay type: protein-complex assay; outline: as §3
[11] = target: T1, Ribonucleoside-diphosphate reductase RR1 (Homo sapiens); experiment: Inhibitory index against human ribonucleotide reductase; assay type: protein-complex assay; outline: as §2
[12] = pKa value of the compound; assay type: physicochemical
Outline: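 Protonation and anion-generation pKa values were determined spectrophotometrically.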

[13] = target: T1, Ribonucleoside-diphosphate reductase RR1 (Homo sapiens); experiment: Inhibition of human ribonucleotide reductase; assay type: protein-complex assay; parameters: concentration or dose not given beside the values; conditions: concentration not given here; outline: as §3
Human alphaherpesvirus 1 [14] = experiment: Inhibitory index against HSV-1 ribonucleotide reductase; outline: as §2
[15] = Partition coefficient (logD5.2) (octanol/pH 5.2 acetate buffer); assay type: physicochemical

| SMILES | Apparent selectivity (HSV-1/human inhibition index ratio) [1] | kinact (Human alphaherpesvirus 1 [2]) [h⁻¹] | Inhibitory index [3] | Inhibitory index (Human alphaherpesvirus 1 [4]) | inhibition [5] [%] | kinact [6] [h⁻¹] | Inhibition (Human alphaherpesvirus 1 [7]) [%] | inhibition (Human alphaherpesvirus 1 [8]) [%] | kinact (Human alphaherpesvirus 1 [9]) [h⁻¹] | kinact [10] [h⁻¹] | Inhibitory index [11] | pKa [12] | inhibition [13] [%] | Inhibitory index (Human alphaherpesvirus 1 [14]) | logD [15] |
| --- | --- | --- | --- | --- | --- | --- | --- | --- | --- | --- | --- | --- | --- | --- | --- |
| C/C(=N\N=C(/S)NNC(=S)NC(=O)c1ccccc1)c1ccccn1 | 4.5 | 15 | 5.4 | 24 | 54 | 2 | 38 | – | – | – | – | – | – | – | – |
| COc1ccc(Cl)cc1/N=C(\S)N/N=C(\S)N/N=C(\C)c1ccccn1 | 66 | 41 | 1.2 | 78 | 9 | 1 | 48 | – | – | – | – | – | – | – | – |
| C/C(=N\N=C(/S)N/N=C(\S)Nc1ccc(C(F)(F)F)cc1)c1ccccn1 | 350 | – | – | – | – | – | – | 59 | 33 | 0 | 0.23 | 3.87 | 19 | 80 | – |
| C/C(=N\N=C(/S)N/N=C(\S)Nc1cccc(C(F)(F)F)c1)c1ccccn1 | 21 | – | – | – | – | – | – | 15 | 34 | 1 | 1.9 | 3.89 | 31 | 40 | – |
| C/C(=N\N=C(/S)N/N=C(\S)Nc1cccnc1)c1ccccn1 | 15 | 9 | 0.73 | 11 | 43 | 0 | 18 | – | – | – | – | – | – | – | – |
| C/C(=N\N=C(/S)N/N=C(\S)Nc1cccc(Cl)c1Cl)c1ccccn1 | 160 | – | – | – | – | – | – | 29 | 49 | 0 | 0.42 | 3.86 | 30 | 68 | – |
| C/C(=N\N=C(/S)N/N=C(\S)NC12CC3CC(CC(C3)C1)C2)c1ccccn1 | 24 | 14 | 1.1 | 27 | 53 | 0 | 47 | – | – | – | – | – | – | – | – |
| C/C(=N\N/C(S)=N/N=C(\S)N(C)C)c1ccccn1 | 3 | – | – | – | – | – | – | 39 | 8 | 4 | 4.4 | – | 8 | 14 | 1.25 |
| C/C(=N\N=C(/S)N/N=C(\S)Nc1ccncc1)c1ccccn1 | 3.8 | 16 | 4.6 | 17 | 83 | 0 | 8 | – | – | – | – | – | – | – | – |
| C/C(=N\N=C(/S)N/N=C(\S)NCCN1CCOCC1)c1ccccn1 | 15 | 11 | 1 | 15 | 31 | 0.4 | 24 | – | – | – | – | – | – | – | – |
| C/C(=N\N=C(/S)N/N=C(\S)Nc1ccccc1)c1ccccn1 | 2.5 | 20 | 8.5 | 21 | 59 | 3 | 7 | – | – | – | – | – | – | – | – |
| C/C(=N\N=C(/S)N/N=C(\S)Nc1ccccc1C)c1ccccn1 | 4.6 | 10 | 3 | 14 | 51 | 1 | 27 | – | – | – | – | – | – | – | – |
| C/C(=N\N=C(/S)N/N=C(\S)Nc1cccc(C)c1)c1ccccn1 | 23 | 19 | 1.1 | 26 | 54 | 0 | 28 | – | – | – | – | – | – | – | – |
| C/C(=N\N=C(/S)N/N=C(\S)Nc1cccc(I)c1)c1ccccn1 | 10 | – | – | – | – | – | – | 27 | 25 | 3 | 3.3 | 3.8 | 7 | 34 | – |
| C/C(=N\N=C(/S)N/N=C(\S)Nc1ccccc1Cl)c1ccccn1 | 21 | – | – | – | – | – | – | 0 | 27 | 0 | 1.3 | 3.94 | 57 | 27 | 2.67 |
| CCOC(=O)NC(=S)N/N=C(\S)N/N=C(\C)c1ccccn1 | 1.8 | 6 | 3.9 | 7 | 40 | 2 | 14 | – | – | – | – | – | – | – | – |
